Measurements taken from ChEMBL document CHEMBL4257459, “Synergistic antifungal effect of cyclized chalcone derivatives and fluconazole against Candida albicans” (2017).
Converted amounts (≈) assume the structure as drawn.

Key:
Candida albicans [1] = assay: Inhibition of ergosterol biosynthesis in fluconazole susceptible Candida albicans ATCC 90028 at 0.5 to 1 times MIC relative to control; format: functional
In short: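 ATCC90028 grown in 50 ml TSB with MIC and ½ MIC of compound; untreated and 8 μg mL–1 fluconazole controls. Sterols extracted by alcoholic KOH method and spectrophotometrically scanned; ergosterol % calculated from A281.5 and A230 (E values 290 and 518) with dilution factor, per pellet weight.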

Candida albicans [2] = assay: Down regulation of ERG11 gene expression in fluconazole resistant Candida albicans A171 at MIC after 2 hrs by qRT PCR analysis relative to control; format: functional
In short: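 Cells exposed 2 h to test agents at MIC. Total RNA isolated, cDNA synthesized, qPCR for ERG11 with ACT1 as endogenous control. Triplicate independent experiments, reported as mean ± standard deviation.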

Candida albicans [3] = assay: Inhibition of ABC efflux pumps in fluconazole susceptible Candida albicans 002B1 assessed as reduction in energy-dependent rhodamine 6G efflux in presence of 0.1 M glucose after 25 mins […] relative to control
Candida albicans [4] = assay: Antifungal activity against fluconazole resistant Candida albicans 167-1 by CLSI protocol based broth microdilution method; format: functional
In short: (§1)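 Broth microdilution per CLSI M27-A3 against clinical C. albicans isolates. Strains sub-cultured at least twice on Tryptone Soya Agar, 37 °C, 48 h. Compounds dissolved in DMSO at 2000 μg mL–1 stock. Fluconazole positive control, plus culture, media and vehicle controls. Run in duplicate; MIC in μg mL–1.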

Candida albicans [5] = assay: Antifungal activity against fluconazole susceptible Candida albicans 002B1 by CLSI protocol based broth microdilution method; format: functional
In short: (§2)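 Clinical isolates and control strain subcultured at least twice on TSA, 37 °C, 48 h. MICs by CLSI M27-A3 broth microdilution; compounds dissolved in DMSO to 2000 μg mL–1 stock. Fluconazole positive control, culture, media and DMSO vehicle controls in each run. Duplicate experiments; MIC in μg mL–1.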

Candida albicans [6] = assay: Antifungal activity against fluconazole resistant Candida albicans 167-1 in presence of fluconazole by CLSI protocol based broth microdilution method; format: functional
In short: (§3)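 Checkerboard-style combination with fluconazole at a 1 : 1 ratio, over concentrations 2–4 fold below each agent's MIC alone, by CLSI broth microdilution. Fractional inhibitory concentration index calculated and interpreted as synergy (<0.5), additive (0.5–1), indifferent or antagonistic.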

Candida albicans [7] = assay: Antifungal activity against Candida albicans ATCC 90028 by CLSI protocol based broth microdilution method; format: functional; in short: as §2
Candida albicans [8] = assay: Inhibition of ABC efflux pumps in fluconazole susceptible Candida albicans 0079gr assessed as reduction in energy-dependent rhodamine 6G efflux in presence of 0.1 M glucose after 25 mins by fluorescence assay relative to control
In short: (§4)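 Cells grown in TSB at 37 °C for 8 h, washed, resuspended in glucose-free PBS at 1 × 10^8 cells. De-energized 45 min with 5 mM deoxyglucose plus 5 mM dinitrophenol. […] Washed, sampled 5–25 min, then 0.1 M glucose added. Absorbance 527 nm, R6G from standard curve.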

Candida albicans [9] = assay: Antifungal activity against fluconazole resistant Candida albicans 167-2 by CLSI protocol based broth microdilution method; format: functional; in short: as §1
Candida albicans [10] = assay: Antifungal activity against fluconazole susceptible Candida albicans 0072gr in presence of fluconazole by CLSI protocol based broth microdilution method; format: functional
Candida albicans [11] = assay: Down regulation of ERG11 gene expression in fluconazole susceptible Candida albicans ATCC 90028 at MIC after 2 hrs by qRT PCR analysis relative to control; format: functional
In short: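 Cells exposed to compound at MIC for 2 h; total RNA isolated, cDNA synthesised, ERG11 measured by real-time qPCR with ACT1 as endogenous control. Triplicate independent experiments; mean ± standard deviation.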

Candida albicans [12] = assay: Antifungal activity against Candida albicans ATCC 90028 in presence of fluconazole by CLSI protocol based broth microdilution method; format: functional
Candida albicans [13] = assay: Inhibition of ABC efflux pumps in fluconazole susceptible Candida albicans 004gr assessed as reduction in energy-dependent rhodamine 6G efflux in presence of 0.1 M glucose after 25 mins by fluorescence assay relative to control; in short: as §4
Candida albicans [14] = assay: Inhibition of ABC efflux pumps in fluconazole susceptible Candida albicans 0072gr assessed as reduction in energy-dependent rhodamine 6G efflux in presence of 0.1 M glucose after 25 mins […] relative to control
Candida albicans [15] = assay: Antifungal activity against fluconazole susceptible Candida albicans 0079gr by CLSI protocol based broth microdilution method; format: functional; in short: as §2
Candida albicans [16] = assay: Inhibition of ABC efflux pumps in fluconazole susceptible Candida albicans 003gr assessed as reduction in energy-dependent rhodamine 6G efflux in presence of 0.1 M glucose after 25 mins […] relative to control
Candida albicans [17] = assay: Antifungal activity against fluconazole susceptible Candida albicans 002B1 in presence of fluconazole by CLSI protocol based broth microdilution method; format: functional
Candida albicans [18] = assay: Inhibition of ABC efflux pumps in fluconazole resistant Candida albicans 167-2 assessed as reduction in energy-dependent rhodamine 6G efflux in presence of 0.1 M glucose after 25 mins […] relative to control
Candida albicans [19] = assay: Antifungal activity against fluconazole susceptible Candida albicans 004B1 in presence of fluconazole by CLSI protocol based broth microdilution method; format: functional
Candida albicans [20] = assay: Antifungal activity against fluconazole susceptible Candida albicans 003gr in presence of fluconazole by CLSI protocol based broth microdilution method; format: functional
Candida albicans [21] = assay: Antifungal activity against fluconazole susceptible Candida albicans 003gr by CLSI protocol based broth microdilution method; format: functional; in short: as §2
Candida albicans [22] = assay: Inhibition of ergosterol biosynthesis in fluconazole resistant Candida albicans A171 at 0.5 to 1 times MIC relative to control; format: functional
In short: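 Total sterols quantified by alcoholic KOH extraction in cells grown in 50 ml TSB with compounds at MIC and ½ MIC; untreated and 8 μg mL–1 fluconazole controls. Spectral scan; ergosterol content from A281.5 and A230 absorbances, dilution factor and pellet weight, correcting for 24(28) DHE.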

Candida albicans [23] = assay: Antifungal activity against fluconazole susceptible Candida albicans 004gr by CLSI protocol based broth microdilution method; format: functional; in short: as §2
Candida albicans [24] = assay: Inhibition of ABC efflux pumps in fluconazole resistant Candida albicans 167-1 assessed as reduction in energy-dependent rhodamine 6G efflux in presence of 0.1 M glucose after 25 mins […] relative to control
Candida albicans [25] = assay: Antifungal activity against fluconazole resistant Candida albicans 167-2 in presence of fluconazole by CLSI protocol based broth microdilution method; format: functional; in short: as §3
Candida albicans [26] = assay: Antifungal activity against fluconazole susceptible Candida albicans 0072gr by CLSI protocol based broth microdilution method; format: functional; in short: as §2
Candida albicans [27] = assay: Inhibition of ABC efflux pumps in fluconazole resistant Candida albicans A171 assessed as reduction in energy-dependent rhodamine 6G efflux in presence of 0.1 M glucose after 25 mins by fluorescence assay relative to control; in short: as §4
Candida albicans [28] = assay: Antifungal activity against fluconazole susceptible Candida albicans 004B1 by CLSI protocol based broth microdilution method; format: functional; in short: as §2
Candida albicans [29] = assay: Antifungal activity against fluconazole susceptible Candida albicans 0079gr in presence of fluconazole by CLSI protocol based broth microdilution method; format: functional
Candida albicans [30] = assay: Antifungal activity against fluconazole resistant Candida albicans A171 in presence of fluconazole by CLSI protocol based broth microdilution method; format: functional; in short: as §3
Candida albicans [31] = assay: Antifungal activity against fluconazole susceptible Candida albicans 004gr in presence of fluconazole by CLSI protocol based broth microdilution method; format: functional
Candida albicans [32] = assay: Antifungal activity against fluconazole resistant Candida albicans A171 by CLSI protocol based broth microdilution method; format: functional; in short: as §1
Candida albicans [33] = assay: Inhibition of ABC efflux pumps in fluconazole susceptible Candida albicans 004B1 assessed as reduction in energy-dependent rhodamine 6G efflux in presence of 0.1 M glucose after 25 mins by fluorescence assay relative to control; in short: as §4

Row | Structure (SMILES) | inhibition (INH) (Candida albicans [1]) | fold change (FC) (Candida albicans [2]) | inhibition (Candida albicans [3]) [%] | MIC (Candida albicans [4]) [µg/mL] | MIC (Candida albicans [5]) [µg/mL] | fractional inhibitory concentration index (FICI) (Candida albicans [6]) | MIC (Candida albicans [7]) [µg/mL] | inhibition (Candida albicans [8]) [%] | MIC (Candida albicans [9]) [µg/mL] | fractional inhibitory concentration index (FICI) (Candida albicans [10]) | fold change (FC) (Candida albicans [11]) | fractional inhibitory concentration index (FICI) (Candida albicans [12]) | inhibition (Candida albicans [13]) [%] | inhibition (Candida albicans [14]) [%] | MIC (Candida albicans [15]) [µg/mL] | inhibition (Candida albicans [16]) [%] | fractional inhibitory concentration index (FICI) (Candida albicans [17]) | inhibition (Candida albicans [18]) [%] | fractional inhibitory concentration index (FICI) (Candida albicans [19]) | fractional inhibitory concentration index (FICI) (Candida albicans [20]) | also measured
1 | NC(=S)N1N=C(c2ccccc2)CC1c1ccc(C2CC(c3ccccc3)=NN2C(N)=S)cc1 (stereo unspecified) | 66 - 99% | 1.25 - 10 | < 20 | 125 to 500 (≈ 258 to 1030 µM) | 8 to 125 (≈ 16.5 to 258 µM) | 0.372 - 1.5 | 8 to 125 (≈ 16.5 to 258 µM) | < 20 | 125 to 500 (≈ 258 to 1030 µM) | 0.53 - 2.19 | 1.5 - 13 | 0.53 - 2.19 | < 20 | < 20 | 8 to 125 (≈ 16.5 to 258 µM) | < 20 | 0.53 - 2.19 | < 20 | 0.53 - 2.19 | 0.53 - 2.19 | MIC (Candida albicans [21]): 8 to 125 µg/mL (≈ 16.5 to 258 µM); inhibition (INH) (Candida albicans [22]): 49 - 94%; MIC (Candida albicans [23]): 8 to 125 µg/mL (≈ 16.5 to 258 µM); inhibition (Candida albicans [24]): < 20%; fractional inhibitory concentration index (FICI) (Candida albicans [25]): 0.372 - 1.5; MIC (Candida albicans [26]): 8 to 125 µg/mL (≈ 16.5 to 258 µM); inhibition (Candida albicans [27]): < 20%; MIC (Candida albicans [28]): 8 to 125 µg/mL (≈ 16.5 to 258 µM); fractional inhibitory concentration index (FICI) (Candida albicans [29]): 0.53 - 2.19; fractional inhibitory concentration index (FICI) (Candida albicans [30]): 0.372 - 1.5; fractional inhibitory concentration index (FICI) (Candida albicans [31]): 0.53 - 2.19; MIC (Candida albicans [32]): 125 to 500 µg/mL (≈ 258 to 1030 µM); inhibition (Candida albicans [33]): < 20%
2 | c1ccc(-c2cc(-c3ccc(-c4cc(-c5ccccc5)n[nH]4)cc3)[nH]n2)cc1 | 66 - 99% | 1.25 - 10 | < 20 | 31 to 125 (≈ 85.5 to 345 µM) | 2 to 16 (≈ 5.52 to 44.1 µM) | 0.531 - 2.27 | 2 to 16 (≈ 5.52 to 44.1 µM) | < 20 | 31 to 125 (≈ 85.5 to 345 µM) | 0.63 - 1.5 | 1.5 - 13 | 0.63 - 1.5 | < 20 | < 20 | 2 to 16 (≈ 5.52 to 44.1 µM) | < 20 | 0.63 - 1.5 | < 20 | 0.63 - 1.5 | 0.63 - 1.5 | MIC (Candida albicans [21]): 2 to 16 µg/mL (≈ 5.52 to 44.1 µM); inhibition (INH) (Candida albicans [22]): 49 - 94%; MIC (Candida albicans [23]): 2 to 16 µg/mL (≈ 5.52 to 44.1 µM); inhibition (Candida albicans [24]): < 20%; fractional inhibitory concentration index (FICI) (Candida albicans [25]): 0.531 - 2.27; MIC (Candida albicans [26]): 2 to 16 µg/mL (≈ 5.52 to 44.1 µM); inhibition (Candida albicans [27]): < 20%; MIC (Candida albicans [28]): 2 to 16 µg/mL (≈ 5.52 to 44.1 µM); fractional inhibitory concentration index (FICI) (Candida albicans [29]): 0.63 - 1.5; fractional inhibitory concentration index (FICI) (Candida albicans [30]): 0.531 - 2.27; fractional inhibitory concentration index (FICI) (Candida albicans [31]): 0.63 - 1.5; MIC (Candida albicans [32]): 31 to 125 µg/mL (≈ 85.5 to 345 µM); inhibition (Candida albicans [33]): < 20%
